Test results: ChEMBL document CHEMBL1134785, “Synthesis and biological evaluation of prostaglandin-F alkylphosphinic acid derivatives as bone anabolic agents for the treatment of osteoporosis” (J Med Chem, 2001)

Columns and labels:
[1] = system: Rattus norvegicus; experiment: Derived trabecular thickness (um) measured using micro Computed Tomography(CT) after a dose of 10 ug/kg in Vertebral Bone; format: functional, Trabecula
Method in brief: (§1)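 Micro-CT of the fifth lumbar vertebra, measuring cancellous bone volume and architecture. Rats were 6 months old, OVX 60 days before treatment, then dosed daily for 60 days. Test-agent doses were 10–3000 µg/kg, given as a once-daily subcutaneous injection; 6 mg/kg/day was given to the positive-control group. Groups were compared with vehicle by ANOVA plus LSD test.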

[2] = system: Rattus norvegicus; experiment: Bone formation rate/tissue volume (%/year)bone Histomorphometrically after a dose of 1000 ug/kg in proximal tibial metaphysis; format: functional; conditions: at 1000 µg/kg
[3] = system: Rattus norvegicus; experiment: Bone formation rate/tissue volume (%/year) bone measured histomorphometrically after a dose of 30 ug/kg in proximal tibial metaphysis; format: functional; conditions: at 30 µg/kg
[4] = system: Rattus norvegicus; experiment: Bone Volume /Tissue Volume (%)measured Histomorphometrically after a dose of 300 ug/kg in proximal tibial metaphysis; format: functional; conditions: at 300 µg/kg
[5] = molecular target: T1, Prostaglandin D2 receptor (Homo sapiens, UniProt Q13258); experiment: In vitro binding at DP human prostaglandin receptor using [3H]- PGD-2 as radioligand
T1 sequence (Q13258 whole entry): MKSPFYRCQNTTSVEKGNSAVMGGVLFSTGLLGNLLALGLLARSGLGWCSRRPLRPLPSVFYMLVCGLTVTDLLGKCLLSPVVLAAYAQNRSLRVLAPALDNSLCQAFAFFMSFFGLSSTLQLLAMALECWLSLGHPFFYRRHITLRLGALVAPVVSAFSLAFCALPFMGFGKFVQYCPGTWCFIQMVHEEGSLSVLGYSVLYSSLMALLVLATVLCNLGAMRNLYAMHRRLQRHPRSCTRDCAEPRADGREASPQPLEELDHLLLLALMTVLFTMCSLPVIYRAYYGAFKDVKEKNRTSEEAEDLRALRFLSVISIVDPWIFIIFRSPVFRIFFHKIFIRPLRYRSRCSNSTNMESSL
Method in brief: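 hDP stably expressed in HEK-293 cells, collected 4-5 days after seeding. Membranes made by lysis and 100000g spin, then taken up at 1 mg protein/mL in TME buffer at pH 7.4. Competition binding used 5 nM [3H]PGD2, read by filtration and scintillation counting.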

[6] = system: Rattus norvegicus; experiment: Endosteal eroded surface(%) measured Histomorphometrically after a dose of 100 ug/kg in tibial diaphysis; format: functional
Method in brief: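 Tibial histomorphometry in 6-month-old rats, OVX 60 days before treatment, then daily injection for 60 days. Vehicle was acetate-buffered saline with methylcellulose and polyoxyethylenesorbitan monooleate. Rats received xylenol orange 90 mg/kg before treatment and calcein 10 mg/kg at 14 and 4 days pre-sacrifice. Rats were killed by cardiac puncture under ketamine/xylazine. Groups were compared with vehicle by ANOVA plus LSD test.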

[7] = system: Rattus norvegicus; experiment: Periosteal mineralizing surface (%) measured Histomorphometrically after a dose of 3000 ug/kg in tibial diaphysis; format: functional
Method in brief: (§2)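 Rats on natural chow (1.46% Ca) were bilaterally ovariectomized at 6 months and left untreated for 60 days. They then received once-daily subcutaneous doses for 60 days, with vehicle of acetate-buffered saline, methylcellulose and polysorbate. Xylenol orange (90 mg/kg) was given before treatment and calcein (10 mg/kg) 14 and 4 days before sacrifice. Tibiae were analysed by fluorescent histomorphometry, 6-8 rats/group, ANOVA/LSD vs vehicle.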

[8] = system: Rattus norvegicus; experiment: Derived trabecular no […]measured using micro Computed Tomography(CT) after a dose of 10 ug/kg in Vertebral Bone; format: functional, Trabecula; method in brief: as §1
[9] = system: Rattus norvegicus; experiment: Directly measured thickness(um) using micro Computed Tomography(CT) after a dose of 300 ug/kg in Vertebral Bone; format: functional; method in brief: as §1
[10] = system: Rattus norvegicus; experiment: Trabecular thickness […] measured Histomorphometrically after a dose of 10 ug/kg in proximal tibial metaphysis; format: functional, Trabecula
Method in brief: (§3)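 Six-month-old rats were ovariectomized, and 60 days later daily subcutaneous dosing began for 60 days, with vehicle of acetate-buffered saline, methylcellulose and polysorbate. Xylenol orange (90 mg/kg) labelled bone pre-treatment and calcein (10 mg/kg) 14 and 4 days pre-sacrifice. Histomorphometry covered the proximal tibial metaphysis 1-4 mm distal to the growth plate-metaphyseal junction. Groups were 6-8 rats, compared by ANOVA/LSD vs vehicle.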

[11] = system: Rattus norvegicus; experiment: Trabecular no (mm)measured Histomorphometrically after a dose of 1000 ug/kg in proximal tibial metaphysis; format: functional, Trabecula; method in brief: as §3
[12] = system: Rattus norvegicus; experiment: Bone formation rate/bone volume (%/year)bone measured Histomorphometrically after a dose of 300 ug/kg in proximal tibial metaphysis; format: functional; conditions: at 300 µg/kg
[13] = system: Rattus norvegicus; experiment: Tissue area (mm) measured Histomorphometrically after a dose of 30 ug/kg in tibial diaphysis; format: functional; method in brief: as §2
[14] = system: Rattus norvegicus; experiment: Trabecular thickness […] measured Histomorphometrically after a dose of 1000 ug/kg in proximal tibial metaphysis; format: functional, Trabecula; method in brief: as §3
[15] = system: Rattus norvegicus; experiment: connectivity density (mm-3) using micro Computed Tomography(CT) after a does of 300 ug/kg in Vertebral Bone; format: functional
Method in brief: (§4)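 Rats were ovariectomized at 6 months of age and, after 60 days, dosed subcutaneously once daily for 60 days, with vehicle of acetate-buffered saline, methylcellulose and polysorbate. At necropsy the fifth lumbar vertebra was scanned by micro-CT to obtain cancellous architecture. Groups were 6-8 rats; results were compared to vehicle by ANOVA with least significant difference test.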

[16] = system: Rattus norvegicus; experiment: Trabecular no (mm)measured Histomorphometrically after a dose of 100 ug/kg in proximal tibial metaphysis; format: functional, Trabecula; method in brief: as §3
[17] = system: Rattus norvegicus; experiment: Bone Volume /Tissue Volume (%)measured Histomorphometrically after a dose of 1000 ug/kg in proximal tibial metaphysis; format: functional; conditions: at 1000 µg/kg
[18] = system: Rattus norvegicus; experiment: Directly measured thickness(um) using micro Computed Tomography(CT) after a dose of 3000 ug/kg in Vertebral Bone; format: functional; method in brief: as §1
[19] = system: Rattus norvegicus; experiment: Periosteal mineralizing surface (%) measured Histomorphometrically after a dose of 100 ug/kg in tibial diaphysis; format: functional; method in brief: as §2
[20] = system: Rattus norvegicus; experiment: Mineral apposition rate ([…])bone measured Histomorphometrically after a dose of 300 ug/kg in tibial diaphysis; format: functional
Method in brief: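 Six-month-old rats, bilaterally ovariectomized, 6-8 per group, on natural chow. After 60 days they received once-daily subcutaneous dosing for 60 days at 0.01–3.0 mg/kg. Vehicle was acetate-buffered saline with methylcellulose and polyoxyethylenesorbitan monooleate. Labels were xylenol orange 90 mg/kg before treatment and calcein 10 mg/kg 14 and 4 days before sacrifice. Tibial histomorphometry was read under fluorescent light, with ANOVA/LSD versus vehicle.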

[21] = system: Rattus norvegicus; experiment: Bone Volume /Tissue Volume (%)measured Histomorphometrically after a dose of 100 ug/kg in proximal tibial metaphysis; format: functional; conditions: at 100 µg/kg
[22] = system: Rattus norvegicus; experiment: connectivity density using micro Computed Tomography(CT) after a dose of 100 ug/kg in Vertebral Bone; format: functional; method in brief: as §4
[23] = system: Rattus norvegicus; experiment: Bone Volume /Tissue Volume (%)measured using micro Computed Tomography(CT) after a dose of 300 ug/kg in Vertebral Bone; format: functional; conditions: at 300 µg/kg
[24] = molecular target: Prostaglandin E2 receptor EP4 subtype (Homo sapiens, UniProt P35408); experiment: In vitro binding at EP4 human prostaglandin receptor using [3H]PGE-2 as radioligand
Method in brief: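 Receptors stably expressed in CHO cells, collected 4-5 days after seeding. Membranes made by lysis (Tris, EDTA, protease inhibitors) and 100000g pellet, then resuspended at 1 mg protein/mL in TME. Radioligands at 5 nM: [3H]PGE2 for EP2/EP3/EP4, [3H]Iloprost for IP, [3H]SQ-29548 for TP. Competition binding with filtration and counting.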

Chain of Prostaglandin E2 receptor EP4 subtype (P35408 whole entry): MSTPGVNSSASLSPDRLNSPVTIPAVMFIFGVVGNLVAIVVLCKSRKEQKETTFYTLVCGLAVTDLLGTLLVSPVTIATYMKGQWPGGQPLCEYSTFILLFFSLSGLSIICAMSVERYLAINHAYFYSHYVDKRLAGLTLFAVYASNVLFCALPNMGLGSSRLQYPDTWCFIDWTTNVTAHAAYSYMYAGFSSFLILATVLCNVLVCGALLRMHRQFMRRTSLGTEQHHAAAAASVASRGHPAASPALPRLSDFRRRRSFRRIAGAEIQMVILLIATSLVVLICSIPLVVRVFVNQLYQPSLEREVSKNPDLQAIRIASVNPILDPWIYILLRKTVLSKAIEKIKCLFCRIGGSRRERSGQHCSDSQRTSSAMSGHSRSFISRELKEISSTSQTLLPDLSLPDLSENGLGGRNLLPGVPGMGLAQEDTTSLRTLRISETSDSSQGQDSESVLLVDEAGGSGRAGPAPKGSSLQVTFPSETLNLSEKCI

CP(=O)(O)CCC/C=C\C[C@@H]1[C@@H](/C=C/[C@@H](O)COc2ccccc2)[C@H](O)C[C@@H]1O was tested, and the Derived trabecular thickness [1] was 73 µm, the Activity [2] was 23.44% and the Activity [3] was 17.55%. It also gave an Activity [4] of 5.72%, an IC50 [5] greater than 10 µM and an Endosteal eroded surface [6] of 2.3%. It also gave a Periosteal mineralizing surface [7] of 11.109%, a Derived trabecular number [8] of 4.26 mm-1 and a Directly measured thickness [9] of 127 µm. For the same molecule, the Trabecular thickness [10] was 35.7 µm, the Trabecular no. [11] was 1.64 1/mm and the Activity [12] was 322.61%. It also gave a Tissue area [13] of 5.19 mm, a Trabecular thickness [14] of 56.7 µm and a Connectivity density [15] of 66.71 mm**-3. The Trabecular no. [16] was 1.28 1/mm, the Activity [17] was 9.43% and the Directly measured thickness [18] was 134 µm. The Periosteal mineralizing surface [19] was 15.21%, the Mineral apposition rate [20] was 0.53 µm/day and the Activity [21] was 5.84%. It also gave a Connectivity density [22] of 68.1 mm**-3, an Activity [23] of 38.61% and an IC50 [24] greater than 10 µM.
